Results taken from ChEMBL document CHEMBL3124940, “Design, synthesis and biological evaluation of D-ring opened galantamine analogs as multifunctional anti-Alzheimer agents” (Eur J Med Chem, 2014).
pIC50: −log10 of the molar value. Calls of active or inactive are those of the source. No cut-off for these calls is given here.

What was measured:
[1] = molecular target: Acetylcholinesterase (Electrophorus electricus, UniProt O42275); assay: Inhibition of electric eel AChE using acetylthiocholine iodide as substrate preincubated for 5 mins followed by substrate addition measured after 5 mins by Ellman's method
[2] = molecular target: Amyloid-beta precursor protein (Homo sapiens) (UniProt P05067); assay: Inhibition of amyloid beta (1 to 42) aggregation (unknown origin) after 1 hr by thioflavin T fluorescence assay
Procedure, shortened: (§1)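 Aβ42 stock (200 µM in DMSO) centrifuged 12,000 rpm for 10 min; supernatant used. Compound (2 µL of 0.2–4.0 mM DMSO stock) and 2 µL Aβ42 stock added to 76 µL PBS pH 7.4, incubated 1 h at room temperature. 80 µL of 5 µM ThT in 50 mM glycine-NaOH pH 8.5 then added; fluorescence read at excitation 430 nm, emission 488 nm.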

[3] = molecular target: Amyloid-beta precursor protein (Homo sapiens) (UniProt P05067); assay: Inhibition of amyloid beta (1 to 42) aggregation (unknown origin) at 5 uM after 1 hr by thioflavin T fluorescence assay; procedure, shortened: as §1
[4] = molecular target: Cholinesterase (Equus caballus, UniProt P81908); assay: Inhibition of equine serum BChE using butyrylthiocholine iodide as substrate preincubated for 5 mins followed by substrate addition measured after 5 mins by Ellman's method
Procedure, shortened: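 Ellman's method with equine serum BChE and butyrylthiocholine iodide; DTNB read-out at 412 nm, 25 °C. Phosphate buffer pH 8.0. At least five concentrations (normally 10^-4 to 10^-9 M), each in triplicate, to build the inhibition curve. Data are means of at least three determinations.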

[5] = Selectivity ratio of IC50 for electric eel AChE to IC50 for equine serum BChE
Procedure, shortened: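 AChE is electric eel Type VI-S with acetylthiocholine; BChE is equine serum with butyrylthiocholine. At least five concentrations, each in triplicate. Ratio = IC50(AChE)/IC50(BChE).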

Acetylcholinesterase, sequence (O42275 whole entry): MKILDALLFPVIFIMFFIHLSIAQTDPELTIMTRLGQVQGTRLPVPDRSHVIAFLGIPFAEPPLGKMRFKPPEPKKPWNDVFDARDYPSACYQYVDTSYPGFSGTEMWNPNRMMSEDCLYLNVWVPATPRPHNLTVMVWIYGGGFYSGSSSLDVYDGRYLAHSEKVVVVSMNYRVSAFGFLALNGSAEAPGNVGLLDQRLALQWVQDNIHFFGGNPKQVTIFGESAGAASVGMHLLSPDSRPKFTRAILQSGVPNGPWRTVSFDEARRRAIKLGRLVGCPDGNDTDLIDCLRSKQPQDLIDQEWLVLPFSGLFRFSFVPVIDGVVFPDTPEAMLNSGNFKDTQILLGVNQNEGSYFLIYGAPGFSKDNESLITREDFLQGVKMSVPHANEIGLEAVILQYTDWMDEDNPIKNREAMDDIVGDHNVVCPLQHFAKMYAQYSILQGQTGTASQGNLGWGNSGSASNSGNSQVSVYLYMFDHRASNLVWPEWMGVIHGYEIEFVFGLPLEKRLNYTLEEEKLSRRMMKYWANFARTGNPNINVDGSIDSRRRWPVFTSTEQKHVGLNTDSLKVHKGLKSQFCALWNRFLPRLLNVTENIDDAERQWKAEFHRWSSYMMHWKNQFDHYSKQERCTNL
Cholinesterase, sequence (P81908 whole entry): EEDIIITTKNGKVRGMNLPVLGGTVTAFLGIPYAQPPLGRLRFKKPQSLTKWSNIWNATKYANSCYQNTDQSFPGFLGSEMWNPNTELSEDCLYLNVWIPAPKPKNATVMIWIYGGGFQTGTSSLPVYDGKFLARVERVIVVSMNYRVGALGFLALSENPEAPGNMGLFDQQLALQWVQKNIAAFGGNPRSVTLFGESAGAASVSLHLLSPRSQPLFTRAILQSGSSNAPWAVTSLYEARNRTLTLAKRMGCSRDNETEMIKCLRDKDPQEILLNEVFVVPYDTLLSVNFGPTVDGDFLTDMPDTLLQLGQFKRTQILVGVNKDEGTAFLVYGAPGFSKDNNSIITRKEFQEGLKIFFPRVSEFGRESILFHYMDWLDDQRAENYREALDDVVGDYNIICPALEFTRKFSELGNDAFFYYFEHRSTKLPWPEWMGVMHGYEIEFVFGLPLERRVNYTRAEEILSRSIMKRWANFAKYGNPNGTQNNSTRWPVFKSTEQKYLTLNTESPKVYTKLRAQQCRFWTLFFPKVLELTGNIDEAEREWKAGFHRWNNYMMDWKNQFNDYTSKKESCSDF
Amyloid-beta precursor protein (Homo sapiens), sequence (P05067 whole entry): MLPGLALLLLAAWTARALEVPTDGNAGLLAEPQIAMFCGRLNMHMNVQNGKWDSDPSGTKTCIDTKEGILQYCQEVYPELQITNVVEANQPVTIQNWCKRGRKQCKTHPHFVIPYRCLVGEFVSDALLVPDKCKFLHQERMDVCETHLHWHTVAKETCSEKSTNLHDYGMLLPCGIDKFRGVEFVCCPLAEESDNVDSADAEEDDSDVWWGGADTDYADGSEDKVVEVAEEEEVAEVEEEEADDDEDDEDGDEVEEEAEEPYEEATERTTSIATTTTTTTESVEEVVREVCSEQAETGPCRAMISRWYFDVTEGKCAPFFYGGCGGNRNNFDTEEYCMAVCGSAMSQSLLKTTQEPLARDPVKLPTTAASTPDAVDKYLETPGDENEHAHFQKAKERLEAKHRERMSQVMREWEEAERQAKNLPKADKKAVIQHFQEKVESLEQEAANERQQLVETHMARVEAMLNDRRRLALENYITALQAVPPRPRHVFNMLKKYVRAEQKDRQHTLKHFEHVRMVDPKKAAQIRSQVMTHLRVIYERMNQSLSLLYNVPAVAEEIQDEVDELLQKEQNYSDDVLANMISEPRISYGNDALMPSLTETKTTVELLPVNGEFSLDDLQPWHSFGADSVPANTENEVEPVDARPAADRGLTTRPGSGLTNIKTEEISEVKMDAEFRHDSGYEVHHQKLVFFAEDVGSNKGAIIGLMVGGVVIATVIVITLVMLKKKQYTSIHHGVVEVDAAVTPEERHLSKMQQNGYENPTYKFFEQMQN

| inhibition [2] | inhibition [3] | Structure (SMILES) | pIC50 [1] | pIC50 [4] | Ratio IC50 [5] |
| --- | --- | --- | --- | --- | --- |
| – | – | CCN(C)Cc1cccc2oc3cc(OC)ccc3c12 | < 4.30 | – | – |
| Dose-dependent effect | inactive | COc1cc(/C=C/C(=O)CC(=O)/C=C/c2ccc(O)c(OC)c2)ccc1O | – | – | – |
| – | – | CCNCc1cccc2oc3cc(OC)ccc3c12 | 4.72 | 4.65 | 0.85 |
| – | – | CC(C)NCc1cccc2[nH]c3cc(O)ccc3c12 | 4.36 | 4.76 | 3.54 |
| – | – | COc1ccc2c(c1)[nH]c1cccc(CNCc3ccccc3)c12 | < 4.30 | 4.52 | – |
| – | – | COc1ccc2c(c1)[nH]c1cccc(CNC(C)C)c12 | 4.29 | 5.00 | 5.03 |
| – | – | CC(C)NCc1cccc2oc3cc(O)ccc3c12 | 4.65 | 4.74 | 1.23 |
| – | – | COc1ccc2c(c1)oc1cccc(CNCc3ccccc3)c12 | < 4.30 | 4.74 | – |
| – | – | COc1ccc2c(c1)oc1cccc(CNC(C)C)c12 | 4.94 | 4.87 | 0.86 |
| – | – | CCN(CC)Cc1cccc2[nH]c3cc(OC)ccc3c12 | 4.42 | 4.83 | 2.54 |
| – | – | CCN(CC)Cc1cccc2oc3cc(OC)ccc3c12 | 4.41 | 4.56 | 1.43 |
